ChEMBL document CHEMBL1649316, “Using population pharmacokinetics to determine gentamicin dosing during extended daily diafiltration in critically ill patients with acute kidney injury” (Antimicrob Agents Chemother, 2010)

Columns and labels:
Type in all cases: ADME, organism-based
Homo sapiens [1] = assay: Cmax in critically ill patient with acute kidney injury at 5 mg/kg, iv administered as 1 hr infusion; design: dose 5 mg/kg, route intravenous; conditions: in vivo
Procedure, shortened: (§1)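 Monte Carlo simulation in NONMEM from the final covariate population model. 1,000 simulated subjects per regimen, modelled on a person (70 kg, BMI 23.6 kg/m²). Weight-based doses were given at EDD-f start or 30 min, 1 h, 2 h or 4 h before a 10-h EDD-f session, every 24 h or every 48 h. Targets were Cmax and AUC0-24, assuming an MIC of 1 mg/liter.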

Homo sapiens [2] = assay: Clearance in iv dosed critically ill patient with acute kidney injury during extended daily diafiltration; conditions: in vivo
Procedure, shortened: (§2)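 Patients were 14 critically ill adults with AKI on EDD-f, 28 doses in total. Gentamicin was given as a 30-min central venous infusion. Arterial plasma was sampled predose and at 15, 30, 60, 120, 180, 300, 480 and 600 min, plus samples between EDD-f sessions. Plasma levels were measured by Synchron LX assay (LOD 0.3 mg/liter). A two-compartment NONMEM model (FOCE with interaction) was fitted with EDD-f as a covariate.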

Homo sapiens [3] = assay: Cmax in critically ill patient with acute kidney injury at 6 mg/kg, iv administered every 48 hrs; design: dose 6 mg/kg, route intravenous; conditions: in vivo; procedure, shortened: as §1
Homo sapiens [4] = assay: AUC (0 to 24 hrs) in critically ill patient with acute kidney injury at 6 mg/kg, iv administered every 48 hrs; design: time < 24 hr, dose 6 mg/kg, route intravenous; conditions: in vivo; procedure, shortened: as §1
Homo sapiens [5] = assay: AUC (0 to 24 hrs) in critically ill patient with acute kidney injury at 4 mg/kg, iv administered as 30 mins infusion; design: time < 24 hr, dose 4 mg/kg, route intravenous; conditions: in vivo; procedure, shortened: as §1
Homo sapiens [6] = assay: Half life in iv dosed critically ill patient with acute kidney injury; conditions: in vivo; procedure, shortened: as §2
Homo sapiens [7] = assay: Cmax in critically ill patient with acute kidney injury at 4 mg/kg, iv administered as 30 mins infusion; design: dose 4 mg/kg, route intravenous; conditions: in vivo, 0.5 h; procedure, shortened: as §1
Homo sapiens [8] = assay: Cmax in critically ill patient with acute kidney injury at 5 mg/kg, iv administered every 24 hrs; design: dose 5 mg/kg, route intravenous; conditions: in vivo; procedure, shortened: as §1
Homo sapiens [9] = assay: AUC (0 to 24 hrs) in critically ill patient with acute kidney injury at 5 mg/kg, iv administered as 1 hr infusion; design: dose 5 mg/kg, route intravenous; conditions: in vivo; procedure, shortened: as §1
Homo sapiens [10] = assay: Clearance iv dosed in critically ill patient with acute kidney injury; conditions: in vivo; procedure, shortened: as §2
Homo sapiens [11] = assay: Half life in iv dosed critically ill patient with acute kidney injury during extended daily diafiltration; conditions: in vivo; procedure, shortened: as §2
Homo sapiens [12] = assay: AUC (0 to 24 hrs) in critically ill patient with acute kidney injury at 5 mg/kg, iv administered every 24 hrs; design: time < 24 hr, dose 5 mg/kg, route intravenous; conditions: in vivo; procedure, shortened: as §1

GENTAMICIN
Cmax (Homo sapiens [1]): > 10000 ng/mL | CL (Homo sapiens [2]): 2.54 L/h | Cmax (Homo sapiens [3]): > 10000 ng/mL | AUC (Homo sapiens [4]): 88700 ng·h/mL | AUC (Homo sapiens [5]): 70000 ng·h/mL | t1/2 (Homo sapiens [6]): 153.4 h | AUC (Homo sapiens [7]): 70000 ng·h/mL | Cmax (Homo sapiens [8]): > 10000 ng/mL | Cmax (Homo sapiens [9]): > 10000 ng/mL | CL (Homo sapiens [10]): 0.23 L/h | t1/2 (Homo sapiens [11]): 13.8 h | AUC (Homo sapiens [12]): 135700 ng·h/mL
